Several values for one entry are separate records, joined by “and”; a condition that tells them apart may be missing. Equal entries are not always repeated. Each block holds one compound with its values, some of them ahead of it.
Columns and labels:
[1] = biological target: T1, Transient receptor potential cation channel subfamily V member 1 (Homo sapiens, UniProt Q8NER1); assay: Effective concentration against human transient receptor potential vanilloid 1 receptor (n=2)
Outline: (§1)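 HEK293 cells stably expressing human or rat TRPV1 were loaded with 4 µM Fluo-3/AM for 60 min at room temperature. Cells were held in HEPES buffer, pH 7.45, with 2 mM CaCl2. Capsaicin-like Ca2+ flux was read on FLIPR with compounds up to 30 µM. Counts were basal-subtracted. Values came from a four-parameter Hill fit, as mean ± SEM.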

[2] = biological target: Transient receptor potential cation channel subfamily V member 1 (Rattus norvegicus) (UniProt O35433); assay: Percentage efficacy against rat transient receptor potential vanilloid 1 receptor (n=3)
Outline: (§2)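 FLIPR Ca2+ flux in HEK293 cells stably expressing human TRPV1 or rat TRPV1, grown in DMEM with 10% FBS. Cells were seeded, incubated overnight, then loaded with 4 µM Fluo-3/AM and 0.01% Pluronic-F127 for 60 min at room temperature. Assay buffer was HEPES-buffered saline with 2 mM CaCl2, pH 7.45. Intracellular Ca2+ was read during compound exposure, 0.3 nM–30 µM in half-log steps. Signal was basal-subtracted, taking the smaller of the peak and end-of-incubation values.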

[3] = biological target: T2, Transient receptor potential cation channel subfamily V member 1 (Rattus norvegicus, UniProt O35433); assay: Effective concentration against rat transient receptor potential vanilloid 1 receptor (n=2); outline: as §1
[4] = biological target: T1, Transient receptor potential cation channel subfamily V member 1; assay: Percentage efficacy against human transient receptor potential vanilloid 1 receptor (n=2); outline: as §2
[5] = biological target: T1, Transient receptor potential cation channel subfamily V member 1; assay: Inhibition of human transient receptor potential vanilloid 1 receptor (n=4)
Outline: (§3)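 FLIPR Ca2+ influx in Fluo-3-loaded HEK293 cells stably expressing human or rat TRPV1. Compound was added at 0.3 nM–30 µM final, in half-log steps, for 3 min before capsaicin. Signal was the smaller of peak and end fluorescence after basal subtraction. IC50 came from a four-parameter logistic fit.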

[6] = biological target: T2, Transient receptor potential cation channel subfamily V member 1; assay: Inhibition of rat transient receptor potential vanilloid 1 receptor (n=4)
Outline: as §3, with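 “capsaicin. Capsaicin was 15 nM final for human; for rat it was 15 nM, or 100 nM in later runs.” for “capsaicin.”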

[7] = biological target: T2, Transient receptor potential cation channel subfamily V member 1; assay: Inhibition of rat transient receptor potential vanilloid 1 receptor (n=2); outline: as §3
[8] = biological target: T1, Transient receptor potential cation channel subfamily V member 1; assay: Inhibition of human transient receptor potential vanilloid 1 receptor (n=3); outline: as §3
[9] = biological target: T2, Transient receptor potential cation channel subfamily V member 1; assay: Effective concentration against rat transient receptor potential vanilloid 1 receptor (n=3); outline: as §1
[10] = biological target: T2, Transient receptor potential cation channel subfamily V member 1; assay: Inhibition of rat transient receptor potential vanilloid 1 receptor (n=3)
Outline: as §3, with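 “capsaicin. Capsaicin was 15 nM final for human; for rat it was 15 nM, or 100 nM in later runs.” for “capsaicin.”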

[11] = biological target: T1, Transient receptor potential cation channel subfamily V member 1; assay: Inhibition of human transient receptor potential vanilloid 1 receptor (n=2)
Outline: as §3, with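 “capsaicin. Capsaicin was 15 nM final for human; for rat it was 15 nM, or 100 nM in later runs.” for “capsaicin.”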

[12] = biological target: T1, Transient receptor potential cation channel subfamily V member 1; assay: Effective concentration against human transient receptor potential vanilloid 1 receptor (n=6); Inactive; outline: as §1
[13] = biological target: T1, Transient receptor potential cation channel subfamily V member 1; assay: Percentage efficacy against human transient receptor potential vanilloid 1 receptor (n=3); outline: as §2
[14] = biological target: T1, Transient receptor potential cation channel subfamily V member 1; assay: Effective concentration against human transient receptor potential vanilloid 1 receptor (n=3); outline: as §1
[15] = biological target: T1, Transient receptor potential cation channel subfamily V member 1; assay: Inhibition of human transient receptor potential vanilloid 1 receptor (n=6)
Outline: as §3, with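 “capsaicin. Capsaicin was 15 nM final for human; for rat it was 15 nM, or 100 nM in later runs.” for “capsaicin.”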

[16] = biological target: T2, Transient receptor potential cation channel subfamily V member 1; assay: Effective concentration against rat transient receptor potential vanilloid 1 receptor (n=6); outline: as §1
[17] = biological target: T1, Transient receptor potential cation channel subfamily V member 1; assay: Effective concentration against human transient receptor potential vanilloid 1 receptor (n=6); outline: as §1
[18] = biological target: T1, Transient receptor potential cation channel subfamily V member 1; assay: In vitro inhibition of anandamide activated human TRPV1 receptor in [Ca2+] influx assay
[19] = biological target: T1, Transient receptor potential cation channel subfamily V member 1; assay: In vitro inhibition of PMA-activated human TRPV1 receptor in [Ca2+] influx assay
Outline: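 Human TRPV1-HEK293 cells were loaded with Fluo-3 and preincubated with compound for 3 min. They were then stimulated with 300 nM PMA, and fluorescence was monitored for 5–10 min on FLIPR. IC50 came from a four-parameter logistic fit.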

[20] = biological target: T1, Transient receptor potential cation channel subfamily V member 1; assay: Inhibition of human transient receptor potential vanilloid 1 receptor (n=5)
Outline: as §3, with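 “capsaicin. Capsaicin was 15 nM final for human; for rat it was 15 nM, or 100 nM in later runs.” for “capsaicin.”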

[21] = biological target: T2, Transient receptor potential cation channel subfamily V member 1; assay: In vitro inhibition of acid activated rat TRPV1 receptor in [Ca2+] influx assay
Outline: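 Rat TRPV1-HEK293 cells loaded with Fluo-3 were challenged for about 5 min with pH 5.8–6.0 solution to raise basal Ca2+.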

Rattus norvegicus = species: Rattus norvegicus; assay: Effective dose to produce maximal thermal desensitization in rat at 5 ug

T2 sequence (O35433 whole entry): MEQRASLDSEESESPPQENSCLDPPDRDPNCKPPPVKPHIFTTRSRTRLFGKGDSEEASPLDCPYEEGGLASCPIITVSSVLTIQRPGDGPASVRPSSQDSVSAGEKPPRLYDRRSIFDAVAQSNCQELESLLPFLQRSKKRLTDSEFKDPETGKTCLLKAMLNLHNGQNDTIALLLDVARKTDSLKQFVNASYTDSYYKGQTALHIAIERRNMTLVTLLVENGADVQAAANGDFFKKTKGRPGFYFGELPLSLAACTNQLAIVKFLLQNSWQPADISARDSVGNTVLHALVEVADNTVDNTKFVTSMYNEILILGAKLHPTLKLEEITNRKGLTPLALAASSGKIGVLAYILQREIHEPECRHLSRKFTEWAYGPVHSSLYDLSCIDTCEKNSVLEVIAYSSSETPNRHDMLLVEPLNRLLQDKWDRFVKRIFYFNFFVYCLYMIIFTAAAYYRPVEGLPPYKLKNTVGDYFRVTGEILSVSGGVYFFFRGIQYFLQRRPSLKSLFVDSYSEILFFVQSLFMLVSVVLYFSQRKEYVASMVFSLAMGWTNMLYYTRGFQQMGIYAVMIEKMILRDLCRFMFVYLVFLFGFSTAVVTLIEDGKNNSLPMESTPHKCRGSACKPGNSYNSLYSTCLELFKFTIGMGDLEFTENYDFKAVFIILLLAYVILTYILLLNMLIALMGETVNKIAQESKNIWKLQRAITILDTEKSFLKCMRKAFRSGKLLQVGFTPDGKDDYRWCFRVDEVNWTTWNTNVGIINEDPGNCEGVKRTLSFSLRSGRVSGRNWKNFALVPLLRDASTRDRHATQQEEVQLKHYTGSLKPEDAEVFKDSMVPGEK
Sequence of Transient receptor potential cation channel subfamily V member 1 (Rattus norvegicus) (O35433 whole entry): as above
T1 sequence (Q8NER1 whole entry): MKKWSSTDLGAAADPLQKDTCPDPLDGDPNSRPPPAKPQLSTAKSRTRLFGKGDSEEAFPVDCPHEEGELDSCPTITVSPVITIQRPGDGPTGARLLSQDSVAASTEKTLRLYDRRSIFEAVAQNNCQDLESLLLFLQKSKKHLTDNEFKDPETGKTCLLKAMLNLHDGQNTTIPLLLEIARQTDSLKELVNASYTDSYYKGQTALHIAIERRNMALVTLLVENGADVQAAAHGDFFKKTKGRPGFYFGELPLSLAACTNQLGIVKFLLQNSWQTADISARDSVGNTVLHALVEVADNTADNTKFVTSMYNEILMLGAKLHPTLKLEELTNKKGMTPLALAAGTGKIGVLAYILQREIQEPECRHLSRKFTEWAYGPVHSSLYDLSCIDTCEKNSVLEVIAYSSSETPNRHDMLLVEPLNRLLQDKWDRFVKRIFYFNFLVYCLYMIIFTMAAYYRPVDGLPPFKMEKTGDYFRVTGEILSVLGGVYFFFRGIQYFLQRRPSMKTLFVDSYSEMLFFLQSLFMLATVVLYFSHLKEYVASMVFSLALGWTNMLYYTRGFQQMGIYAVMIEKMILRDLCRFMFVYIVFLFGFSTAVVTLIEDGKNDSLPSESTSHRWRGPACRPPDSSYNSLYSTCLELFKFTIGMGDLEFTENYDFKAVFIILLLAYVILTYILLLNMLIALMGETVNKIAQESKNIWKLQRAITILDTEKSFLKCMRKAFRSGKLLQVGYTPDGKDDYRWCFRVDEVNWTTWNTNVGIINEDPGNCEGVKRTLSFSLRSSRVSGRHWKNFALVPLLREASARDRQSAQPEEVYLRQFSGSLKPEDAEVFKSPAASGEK

Compound: Cc1ccccc1C1CCN(C(=O)Nc2ccc(C(F)(F)F)cc2)CC1
- EC50 [1]: 1930 nM
- Efficacy [2]: 86%
- EC50 [3]: 1720 nM
- Efficacy [4]: 8%

Compound: CC1CN(c2ncccc2C(F)(F)F)CCN1C(=O)Nc1ccc(C(F)(F)F)cc1 (stereo not given)
- IC50 [5]: 64 nM
- IC50 [6]: 104 nM

Compound: O=C(Nc1ccc(C(F)(F)F)cc1)N1CCCN(c2ncccc2C(F)(F)F)CC1
- IC50 [7]: 1180 nM
- IC50 [8]: 538 nM

Compound: O=C(Nc1ccc(C(F)(F)F)cc1)N1CCN(c2cccnc2)CC1
- Efficacy [2]: 18%
- EC50 [9]: 2670 nM
- IC50 [8]: 5030 nM

Compound: Cc1cccnc1N1CCN(C(=O)Nc2ccc(Cl)cc2)CC1
- IC50 [5]: 113 nM
- IC50 [10]: 409 nM

Compound: O=C(Nc1ccc(C(F)(F)F)cc1)NC1CCN(c2ncccc2C(F)(F)F)CC1
- IC50 [7]: 4360 nM

Compound: CC1CN(c2ncccc2C(F)(F)F)CC(C)N1C(=O)Nc1ccc(C(F)(F)F)cc1 (stereo not given)
- IC50 [5]: 2450 nM
- IC50 [10]: 3720 nM

Compound: O=C(Nc1ccc(C(F)(F)F)cc1)C1CCN(c2ncccc2C(F)(F)F)CC1
- IC50 [7]: > 10000 nM
- IC50 [11]: 965 nM

Compound: O=C(Nc1ccc(C(F)(F)F)cc1)NC1CCN(c2ncccc2C(F)(F)F)C1 (stereo not given)
- EC50 [12]: > 10000 nM
- IC50 [8]: > 10000 nM
- IC50 [10]: 13100 nM

Compound: O=C(Nc1ccc(Cl)cc1)N1CCN(c2ccncc2)CC1
- Efficacy [13]: 100%
- Efficacy [2]: > 40%
- EC50 [16]: 3600 nM
- EC50 [17]: 7240 nM

Compound: Cc1cccnc1C1CCN(C(=O)Nc2ccc(C(F)(F)F)cc2)CC1
- IC50 [5]: 2170 nM
- EC50 [3]: 1960 nM
- IC50 [6]: 390 nM

Compound: Oc1cc2c(cc1O)CN(C(=S)NCCc1ccc(Cl)cc1)CCC2 [CAPSAZEPINE]
- IC50 [18]: 4 nM and 3 nM (2×)
- IC50 [19]: 5 nM and 3 nM
- IC50 [20]: 74 nM
- IC50 [7]: 365 nM
- IC50 [21]: 13 nM

Compound: COc1cc(CNC(=O)CCCC/C=C/C(C)C)ccc1O [CAPSAICIN]
- ED50 (Rattus norvegicus): 3 µg

Compound: O=C(Nc1ccc(C(F)(F)F)cc1)N1CC2CC1CN2c1ncccc1C(F)(F)F (stereo not given)
- IC50 [5]: > 10000 nM
- IC50 [7]: > 10000 nM

More lines, now with the values ahead:

- IC50 [6]: 90 nM
Compound: O=C(Nc1ccc(C(F)(F)F)cc1)N1CCN(c2ncccc2C(F)(F)F)CC1

- IC50 [7]: 1010 nM
- IC50 [8]: 367 nM
Compound: O=C(Nc1cc2ccccc2cn1)N1CCN(c2ncccc2C(F)(F)F)CC1

- IC50 [5]: 908 nM
- IC50 [7]: 3980 nM
Compound: O=C(Nc1ccc2ncccc2c1)N1CCN(c2ncccc2C(F)(F)F)CC1

- Efficacy [13]: 120%
- Efficacy [2]: 100%
- EC50 [14]: 1160 nM
- EC50 [9]: 1280 nM
Compound: O=C(Nc1ccncc1)N1CCN(c2ncccc2C(F)(F)F)CC1

- IC50 [8]: 290 nM
- IC50 [10]: 194 nM
Compound: Cc1cccnc1N1CCN(C(=O)Nc2ccc(C(F)(F)F)cc2)CC1

- IC50 [15]: 8130 nM
- IC50 [10]: 14700 nM
Compound: O=C(Nc1cccc2cccnc12)N1CCN(c2ncccc2C(F)(F)F)CC1

- Efficacy [13]: 36%
- Efficacy [2]: 2%
- EC50 [14]: 5260 nM
- EC50 [16]: 8300 nM
Compound: O=C(Nc1cccc2ncccc12)N1CCN(c2ncccc2C(F)(F)F)CC1

- IC50 [11]: 12100 nM
- IC50 [10]: > 10000 nM
Compound: O=C(Nc1ccccn1)N1CCN(c2ncccc2C(F)(F)F)CC1

- IC50 [5]: 2280 nM
- Efficacy [2]: 11%
- EC50 [9]: 7290 nM
- IC50 [10]: > 10000 nM
Compound: O=C(Nc1cccc2cnccc12)N1CCN(c2ncccc2C(F)(F)F)CC1

- IC50 [10]: 863 nM
Compound: O=C(Nc1ccc(C(F)(F)F)cc1)N1CCN(c2ccccn2)CC1

- IC50 [20]: 526 nM
- IC50 [10]: 2300 nM
Compound: O=C(Nc1cnc2ccccc2c1)N1CCN(c2ncccc2C(F)(F)F)CC1

- IC50 [18]: 6 nM and 4 nM and 3 nM
- IC50 [15]: 74 nM
- IC50 [10]: 100 nM
Compound: O=C(Nc1ccc([N+](=O)[O-])cc1)N1CCN(c2ncccc2C(F)(F)F)CC1
